Results from ChEMBL document CHEMBL1132160, “Structure-antiviral activity relationship in the series of pyrimidine and purine N-[2-(2-phosphonomethoxy)ethyl] nucleotide analogues. 1. Derivatives substituted at the carbon atoms of the base” (J Med Chem, 1999).
≈ marks a conversion by molar mass, not a printed value.

What was measured:
Human alphaherpesvirus 1 [1] = assay: Inhibition of herpes simplex virus type 1 (HSV-1) F strain; format: functional, organism-based
How it was run: (§1)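 Confluent E6SM cell cultures were inoculated with 100 CCID50 of virus and allowed 1 h for adsorption. Residual virus was then removed, and the cells were incubated with test compound at 400, 200, 100, ... μg/mL. Viral cytopathicity was scored once it reached completion in untreated infected controls.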

Human alphaherpesvirus 1 [2] = assay: Inhibitory activity against herpes simplex virus type 1 (HSV-1) KOS strain; format: functional, organism-based; how it was run: as §1
[3] = Inhibitory activity against murine sarcoma virus induced transformation of murine C3H/3T3 embryo fibroblasts; format: functional, Mus musculus
How it was run: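 Murine C3H/3T3 embryo fibroblasts were seeded at 5 × 10⁵ cells/mL. After 24 h they were infected with 80 focus-forming units of MSV for 90–120 min at 37 °C. The medium was then replaced with fresh medium containing various compound concentrations, and transformation was examined microscopically after 6 days.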

Cytomegalovirus [4] = assay: Inhibitory activity against cytomegalovirus (CMV) Davis strain; format: functional, organism-based; conditions: Human betaherpesvirus 5
How it was run: (§2)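 HEL cell cultures, grown to confluence, received 100 CCID50 of virus. After 1 h adsorption, the inoculum was removed and the cultures were incubated with serial concentrations of compound (400, 200, 100, ... μg/mL).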

[5] = tested on: Human immunodeficiency virus 1; assay: Inhibition of human immunodeficiency virus type 1 (HIV-1) induced cytopathogenicity in CEM cells; format: functional, organism-based; conditions: Human immunodeficiency virus 1, CCRF-CEM
How it was run: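 CEM cells (~3 × 10⁵ cells/mL) were infected with 100 CCID50 of HIV-1 (IIIB)/mL and plated with dilutions of compound. After 4 days at 37 °C, giant cell formation was assessed microscopically.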

Human alphaherpesvirus 2 [6] = assay: Inhibitory activity against herpes simplex virus type 2 (HSV-2) G strain; format: functional, organism-based; how it was run: as §1
[7] = Inhibitory activity against herpes simplex virus type 2 (HSV-2) 196 strain; format: functional; how it was run: as §1
Human alphaherpesvirus 2 [8] = assay: Inhibitory activity against herpes simplex virus type 2 (HSV-2) Lyons strain; format: functional, organism-based; how it was run: as §1
[9] = tested on: Human immunodeficiency virus 2; assay: Inhibition of human immunodeficiency virus type 2 (HIV-2) induced cytopathogenicity in CEM cells; format: functional, organism-based; conditions: Human immunodeficiency virus 2, CCRF-CEM
Human alphaherpesvirus 1 [10] = assay: Inhibitory activity against herpes simplex virus type 1 (HSV-1) McIntyre strain; format: functional, organism-based; how it was run: as §1
Cytomegalovirus [11] = assay: Inhibitory activity against cytomegalovirus (CMV) AD 169 strain; format: functional, organism-based; conditions: Human betaherpesvirus 5; how it was run: as §2
Vaccinia virus = assay: Inhibitory activity against vaccinia virus (VV); format: functional, organism-based; conditions: Orthopoxvirus vaccinia
How it was run: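 Confluent E6SM cell cultures were inoculated with 100 CCID50 of virus and left for 1 h adsorption, then residual virus was removed. Cultures were incubated with test compound at serial concentrations (400, 200, 100, ... μg/mL). Virus-induced cytopathicity was scored once it reached completion in untreated infected control cultures.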

[12] = tested on: Human immunodeficiency virus 1; assay: Inhibitory activity of compound against human immunodeficiency virus type 1 (HIV-1) induced cytopathogenicity in MT-4 cells; format: functional, organism-based; conditions: Human immunodeficiency virus 1, MT4
How it was run: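 Human MT-4 cells (~4 × 10⁵ cells/mL) were infected with 100 CCID50 of HIV-1 (IIIB)/mL and seeded into wells containing compound dilutions. After 5 days at 37 °C, viable cells were counted by trypan blue exclusion in a blood cell counting chamber.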

Compound	EC50 (Human alphaherpesvirus 1 [1]) [µg/mL]	EC50 (Human alphaherpesvirus 1 [2]) [µg/mL]	EC50 [3] [µg/mL]	EC50 (Cytomegalovirus [4]) [µg/mL]	EC50 [5] [µg/mL]	EC50 (Human alphaherpesvirus 2 [6]) [µg/mL]	EC50 [7] [µg/mL]	EC50 (Human alphaherpesvirus 2 [8]) [µg/mL]	EC50 [9] [µg/mL]	EC50 (Human alphaherpesvirus 1 [10]) [µg/mL]	EC50 (Cytomegalovirus [11]) [µg/mL]	EC50 (Vaccinia virus) [µg/mL]	EC50 [12] [µg/mL]
Nc1nc(O)c2nc(Br)n(CCOCP(=O)(O)O)c2n1	240 (≈ 652 µM)	240 (≈ 652 µM)	> 0.16	> 50	> 100	240 (≈ 652 µM)	240 (≈ 652 µM)	> 400	> 100	240 (≈ 652 µM)	43 (≈ 117 µM)		
CC(C)CCCCCOP(=O)(COCCn1cnc2c(N)nc(N)nc21)OCCCCCC(C)C		> 16	> 8	0.8 (≈ 1.56 µM)	> 4	> 16			> 4		0.86 (≈ 1.68 µM)	> 16	
Nc1nc(Cl)c2ncn(CCOCP(=O)(O)O)c2n1	0.13 (≈ 0.423 µM)	0.23 (≈ 0.748 µM)	> 0.16	0.3 (≈ 0.975 µM)	> 0.16	0.38 (≈ 1.24 µM)	0.38 (≈ 1.24 µM)	0.38 (≈ 1.24 µM)	> 0.16	0.22 (≈ 0.715 µM)	0.05 (≈ 0.163 µM)		
CC(C)CCCCCOP(=O)(COCCn1cnc2nc(N)nc(O)c21)OCCCCCC(C)C		> 16	> 8	11 (≈ 21.4 µM)	> 20	> 16			> 20		11 (≈ 21.4 µM)	> 16	
CC(C)OP(=O)(COCCn1c(Br)nc2c(O)nc(N)nc21)OC(C)C	240 (≈ 531 µM)	> 400	> 40	> 50	> 100	> 400	240 (≈ 531 µM)	240 (≈ 531 µM)	> 100	240 (≈ 531 µM)	> 50		
CC(C)OP(=O)(COCCn1cnc2c(N)ncnc21)OC(C)C		> 400	> 40	30 (≈ 84 µM)		> 400					8 (≈ 22.4 µM)	> 400	171 (≈ 479 µM)
CC(C)OP(=O)(O)COCCn1cnc2c(N)ncnc21		200 (≈ 634 µM)	> 40	> 50	> 100	300 (≈ 952 µM)			> 100		> 50	> 400	
CC(C)OP(=O)(O)COCCn1cnc2c(N)nc(N)nc21		150 (≈ 454 µM)	> 200	> 50	> 100	> 400			> 100		> 50	> 400	
Nc1cc2ncn(CCOCP(=O)(O)O)c2c(O)n1	> 200	> 200		> 100		> 200	> 200	> 200		> 200	> 100		
Nc1nc(N)c2nc(Br)n(CCOCP(=O)(O)O)c2n1	7 (≈ 19.1 µM)	20 (≈ 54.5 µM)	2.43 (≈ 6.62 µM)	12 (≈ 32.7 µM)	> 100	20 (≈ 54.5 µM)	70 (≈ 191 µM)	20 (≈ 54.5 µM)	> 100	20 (≈ 54.5 µM)	8 (≈ 21.8 µM)	300 (≈ 817 µM)	
CC(C)CCCCCOP(=O)(COCCn1cnc2c(N)ncnc21)OCCCCCC(C)C		> 3.2		3 (≈ 6.03 µM)	> 4	3.2 (≈ 6.43 µM)			> 4		1 (≈ 2.01 µM)	> 3.2	
CC(C)CCCCCOP(=O)(COCCn1cnc2c(O)nc(N)nc21)OCCCCCC(C)C		> 80	> 40	1.1 (≈ 2.14 µM)	> 4	> 80			> 4		1.2 (≈ 2.34 µM)	> 80	
CCOP(=O)(COCCn1cnc2c(N)ncnc21)OCC			> 40		> 100				> 100				
CC(C)OP(=O)(O)COCCn1cnc2c(O)nc(N)nc21	0.64 (≈ 1.93 µM)	5.7 (≈ 17.2 µM)	> 0.064	0.3 (≈ 0.906 µM)	> 20	5.3 (≈ 16 µM)	1.9 (≈ 5.74 µM)	1.9 (≈ 5.74 µM)	11 (≈ 33.2 µM)	0.64 (≈ 1.93 µM)	0.35 (≈ 1.06 µM)		
